Experimental data gathered from unrelated publications.
Each line is one published result; the experiments were not run side by side. ≈ marks a conversion by molar mass, not a printed value.

`Cc1nc(NC(=O)N2CCC[C@H]2C(N)=O)sc1-c1ccnc(C(C)(C)C(F)(F)F)c1` has an EC50 of 26 µM (CAL-51; cell growth or viability, ATP luminescence; 5 days).
The IC50 of `Cc1ccc(CN2C(=O)C(=Nc3cccc(Cl)c3)c3ccccc32)cc1` is reported as 4.76 µM (L02; cell growth or viability, MTT; 48 h).
With `COc1ccc(C=NNC(=S)Nc2cccnc2)cc1` the IC50 was 350 µM (Leishmania tropica; parasite growth; J774.A1; 72 h, intracellular, amastigote).
With `Nc1nn2c(-c3ccco3)cc(-c3ccc(OCc4ccccc4)cc3)nc2c1N=Nc1ccc(F)cc1` the MIC was 31.3 mg/L (≈ 62 µM) (Saccharomyces cerevisiae; microbial growth, broth dilution; ATCC9763).
`CC(C)c1cccc(C(C)C)c1N=C1C(=O)N(Cc2ccc(Br)cc2)c2ccccc21` has an IC50 of greater than 100 µM (L02; cell growth or viability, MTT; 48 h).
`C[C@H](Oc1nccc(-c2noc([C@@]3(C)CCCc4sc(N)c(C#N)c43)n2)n1)[C@@H]1CCCN1C` has an EC50 of 0.317 µM (BaF3; cell growth or viability; 72 h).
The IC50 of `CNC(=S)NN=Cc1ccc(O)c(OC)c1` is reported as 200 µM (Leishmania tropica; parasite growth, MTT; 72 h, promastigote).
For `O=C1C(=Nc2ccccc2Br)c2ccccc2N1Cc1ccccc1`, the IC50 was 66.2 µM (L02; cell growth or viability, MTT; 48 h).
`Fc1ccc(C=NNC(=S)Nc2cccnc2)cc1` has an IC50 of 314 µM (Leishmania tropica; parasite growth, MTT; 72 h, promastigote).
`C[C@H]1CNCCN1c1nccc(-c2onc3c2CCC[C@@]32CCCc3sc(N)c(C#N)c32)n1` gave an EC50 of 0.374 µM (BaF3; cell growth or viability; 72 h).
The EC50 of `CCOC(=O)C1=C(CN2CCC[C@H]2C(=O)Nc2ccc(B(O)O)cc2)NC(c2nccs2)=N[C@H]1c1ccc(F)cc1Br` is reported as 1 µM (Hepatitis B virus; viral replication, inhibitor, qPCR; HepDES19; 72 h).
The IC50 of `O=C1C(=Nc2ccccc2I)c2ccccc2N1Cc1ccc([N+](=O)[O-])cc1` is reported as 56.3 µM (L02; cell growth or viability, MTT; 48 h).
For `CCOC(=O)C1=C(CN2CCC[C@H]2C(=O)Nc2cccc(B(O)O)c2)NC(c2nccs2)=N[C@H]1c1ccc(F)cc1Br`, the EC50 was 1.9 µM (Hepatitis B virus; viral replication, inhibitor, qPCR; HepDES19; 72 h).
`Cc1cccc(N=C2C(=O)Nc3ccccc32)c1` has an IC50 of greater than 100 µM (L02; cell growth or viability, MTT; 48 h).
For `CCOC(=O)C1=C(CN2CCN(Cc3ccc(B4OC(C)(C)C(C)(C)O4)cc3)CC2)NC(c2nccs2)=NC1c1ccc(F)cc1Br` (stereo not drawn), the EC50 was 1.2 µM (Hepatitis B virus; viral replication, inhibitor, qPCR; HepDES19; 72 h).
`O=C1C(=Nc2cccc(Cl)c2)c2ccccc2N1Cc1ccc([N+](=O)[O-])cc1` has an IC50 of 22.7 µM (L02; cell growth or viability, MTT; 48 h).
The EC50 of `CCOC(=O)C1=C(CN2CCC(C(=O)Nc3cccc(B(O)O)c3)C2)NC(c2nccs2)=NC1c1ccc(F)cc1Br` (stereo not drawn) is reported as 0.9 µM (Hepatitis B virus; viral replication, inhibitor, qPCR; HepDES19; 72 h).
For `C[C@H]1CN(C)CCCN1c1nccc(-c2noc([C@@]3(C)CCCc4sc(N)c(C#N)c43)n2)n1`, the EC50 was 0.41 µM (BaF3; cell growth or viability; 72 h).
